Measurements from different studies.
Lines come from different studies, so protocols differ.
Cell line: HepG2
Read-out: cell growth or viability

`CC(=O)c1nn(-c2ccccc2Cl)/c(=N/N=C(\C)c2ccc(NC(=O)c3ccccc3)cc2)s1` has a viability of 5.77% (MTT; 1.25 µM).
With `CC(=NNC(=O)c1cccnc1)c1ccc(Nc2nnc(-c3ccc(Cl)cc3)c3ccccc23)cc1` the viability was 49.9% (MTT; 0.625 µM; 24 h).
`CN(C)c1cc(NC(=O)c2ccccn2)c(O)c2c1C[C@H]1C[C@H]3[C@H](N(C)C)C(O)=C(C(N)=O)C(=O)[C@@]3(O)C(O)=C1C2=O` gave an IC50 of 187 µg/mL (ATP luminescence; 72 h).
The viability of `CCOC(=O)c1nn(-c2cccc(Cl)c2)/c(=N/N=C(\C)c2ccc(NC(=O)c3ccc(Cl)cc3)cc2)s1` is reported as 73.1% (MTT; 78 nM).
With `CC(=NNC(=O)COc1ccc2c(C)c(Cc3ccccc3)c(=O)oc2c1C)c1ccc(Br)cc1` the viability was 50.6% (MTT; 6.3 µg/mL).
For `COc1ccc(-c2cc(-c3ccc(Br)cc3)c3c(=O)[nH]c(=O)[nH]c3n2)cc1`, the IC50 was 11.2 µM (MTT; 48 h).
With `CC(=NNC(=O)c1ccncc1)c1ccc(Nc2nnc(-c3ccc(Cl)cc3)c3ccccc23)cc1` the cell death was 3.16% (MTT; 78 nM).
`COc1ccc(-c2cc(-c3ccc(C)cc3)nc3[nH]c(=O)[nH]c(=O)c23)cc1OC` gave an IC50 of 34.7 µM (MTT; 48 h).
With `CCOC(=O)c1nn(-c2cccc(Cl)c2)/c(=N/N=C(\C)c2ccc(NC(=O)c3ccccc3)cc2)s1` the viability was 3% (MTT; 5 µM).
The cell death of `O=C(C=Cc1ccccc1)Nc1ccc(Oc2nnc(-c3ccc(Cl)cc3)c3ccccc23)cc1` is reported as 62.6% (MTT; 1.25 µM).
For `CC(=O)Nc1ccc(/C(C)=N/N=c2\sc(C(C)=O)nn2-c2ccc(C)cc2)cc1`, the viability was 48.8% (MTT; 10 µM).
The IC50 of `COc1ccc(-c2cc(-c3cccc(Br)c3)c3c(=O)[nH]c(=O)[nH]c3n2)cc1` is reported as 16.2 µM (MTT; 48 h).
`O=C(Nc1ccc(Oc2nnc(-c3ccc(Cl)cc3)c3ccccc23)cc1)c1cccc([N+](=O)[O-])c1` has a viability of 5.16% (MTT; 5 µM; 24 h).
`CC(=O)c1nn(-c2ccc(C)cc2)/c(=N/N=C(\C)c2ccc(NC(=O)c3ccccc3)cc2)s1` has a viability of 6.81% (MTT; 5 µM).
For `COc1ccc(-c2cc(-c3ccc(OC)cc3)c3c(=O)n(C)c(=O)n(C)c3n2)cc1`, the IC50 was 17.3 µM (MTT; 48 h).
With `O=C(Nc1ccccc1)Nc1ccc(Oc2nnc(-c3ccc(Cl)cc3)c3ccccc23)cc1` the viability was 7.03% (MTT; 0.312 µM; 24 h).
`COc1ccc(-c2cc(-c3ccc(Cl)cc3)c3c(=O)n(C)c(=O)n(C)c3n2)cc1` gave an IC50 of 17.3 µM (MTT; 48 h).
`CN(C)c1cc(NC(=O)CCc2ccccc2)c(O)c2c1C[C@H]1C[C@H]3[C@H](N(C)C)C(O)=C(C(N)=O)C(=O)[C@@]3(O)C(O)=C1C2=O` has an IC50 of 165 µg/mL (ATP luminescence; 72 h).
The viability of `CC(=NNC(=O)c1ccccc1O)c1ccc(Nc2nnc(-c3ccc(Cl)cc3)c3ccccc23)cc1` is reported as 87.2% (MTT; 1.25 µM; 24 h).
